Measured values from ChEMBL document CHEMBL1131421, “Tetrahydro-isoquinoline-based factor Xa inhibitors” (J Med Chem, 1998).
Values belong to the molecule of their own block, whether it stands above or below them.

Assays:
[1] = The Anti-coagulant activity was tested by measuring activated partial thromboplastin time (aPTT); format: functional
Method in brief: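 Human citrated plasma (blood 9:1 with 0.11 mol/L sodium citrate, spun 3000 rpm 10 min, RT, used within 8 h) plus aPTT reagent and compound in DMSO (DMSO-only control), 3 min at 37 °C in a coagulometer; clotting time recorded at 1000, 200, 100, 10, 1 μM in plasma. ED200 (aPTT-doubling concentration) from nonlinear fit of y = a + b·x^c; quadruplicate determinations.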

Prothrombin [2] = target: T1, Prothrombin (Homo sapiens, UniProt P00734); test: The Anti-coagulant activity was tested by measuring thrombin clotting time (TT); format: functional
Method in brief: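 Thrombin clotting time in human citrated plasma (blood 9:1 with 0.11 mol/L citrate, spun 3000 rpm 10 min, stored RT ≤8 h); plasma with compound in DMSO or DMSO control incubated 2 min at 37 °C in coagulometer. Clotting measured at 500, 100, 50, 5, 0.5 μM in plasma; doubling concentration (ED200) obtained by nonlinear regression of y = a + b·x^c.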

Prothrombin [3] = target: T1, Prothrombin; test: The inhibition constant against human thrombin
Plasminogen = Plasminogen (Homo sapiens, UniProt P00747); test: The inhibition constant against human plasmin
Coagulation factor X = Coagulation factor X (Homo sapiens, UniProt P00742); test: The inhibition constant against human Coagulation factor X
Trypsin = Trypsin (Homo sapiens, UniProt P07477+P07478+P35030); test: The inhibition constant against human trypsin; format: protein assay

Plasminogen, sequence (P00747 97-580 limits assumed): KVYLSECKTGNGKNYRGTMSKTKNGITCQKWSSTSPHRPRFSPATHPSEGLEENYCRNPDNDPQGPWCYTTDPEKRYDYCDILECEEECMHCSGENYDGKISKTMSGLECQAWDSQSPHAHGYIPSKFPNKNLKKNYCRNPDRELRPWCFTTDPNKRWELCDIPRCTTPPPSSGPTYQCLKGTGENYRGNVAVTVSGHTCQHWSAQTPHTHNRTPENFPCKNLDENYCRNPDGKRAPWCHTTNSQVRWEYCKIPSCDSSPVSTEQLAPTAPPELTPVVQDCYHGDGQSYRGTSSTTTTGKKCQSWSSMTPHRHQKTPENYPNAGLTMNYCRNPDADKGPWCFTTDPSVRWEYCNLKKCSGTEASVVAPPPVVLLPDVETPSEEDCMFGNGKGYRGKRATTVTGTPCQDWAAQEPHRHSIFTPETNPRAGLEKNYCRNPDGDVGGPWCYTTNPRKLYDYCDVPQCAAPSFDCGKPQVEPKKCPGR
Plasminogen, sequence (P00747 581-810 limits assumed): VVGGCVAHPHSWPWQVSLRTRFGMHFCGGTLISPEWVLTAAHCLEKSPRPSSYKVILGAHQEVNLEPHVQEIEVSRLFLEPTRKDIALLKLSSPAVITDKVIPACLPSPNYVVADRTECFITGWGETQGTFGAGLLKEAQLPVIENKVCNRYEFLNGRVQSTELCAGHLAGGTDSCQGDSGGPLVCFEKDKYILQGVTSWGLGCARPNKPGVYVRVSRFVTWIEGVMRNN
Coagulation factor X, sequence (P00742 41-179 limits assumed): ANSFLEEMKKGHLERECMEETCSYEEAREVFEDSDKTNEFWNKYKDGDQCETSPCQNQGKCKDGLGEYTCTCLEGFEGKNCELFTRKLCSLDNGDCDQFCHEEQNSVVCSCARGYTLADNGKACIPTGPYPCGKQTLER
Coagulation factor X, sequence (P00742 235-488 limits assumed): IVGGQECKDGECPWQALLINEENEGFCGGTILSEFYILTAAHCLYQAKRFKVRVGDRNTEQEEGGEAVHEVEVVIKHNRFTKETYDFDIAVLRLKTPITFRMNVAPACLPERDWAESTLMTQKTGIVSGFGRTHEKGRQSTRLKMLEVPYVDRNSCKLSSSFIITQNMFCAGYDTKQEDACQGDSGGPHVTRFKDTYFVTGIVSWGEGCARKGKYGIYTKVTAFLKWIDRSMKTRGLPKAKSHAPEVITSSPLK

Structure (SMILES): N=C(N)N1CCc2ccc(OC(C(=O)O)c3ccc(O[C@H]4CCN(C(=N)N)C4)cc3)cc2C1 (stereo partly drawn)
ED200 [1]: 40 µM
ED200 (Prothrombin [2]): > 500 µM
Ki (Prothrombin [3]): > 100 µM
Ki (Coagulation factor X): 0.2 µM
Ki (Trypsin): 1 µM

Structure (SMILES): CCOC(=O)C(Oc1ccc2c(c1)CN(C(=N)N)CC2)c1ccc(O[C@H]2CCN(C(C)=N)C2)cc1 (stereo partly drawn)
ED200 [1]: 10 µM
ED200 (Prothrombin [2]): 100 µM
Ki (Prothrombin [3]): > 100 µM
Ki (Coagulation factor X): 0.1 µM
Ki (Trypsin): 2 µM

Structure (SMILES): CC(=N)N1CCC(Oc2ccc(C(Oc3ccc4c(c3)CN(C(=N)N)CC4)C(=O)O)cc2)CC1 (stereo not drawn)
ED200 [1]: 11 µM
ED200 (Prothrombin [2]): > 500 µM
Ki (Prothrombin [3]): > 100 µM
Ki (Plasminogen): 52 µM
Ki (Coagulation factor X): 0.055 µM
Ki (Trypsin): 2 µM

Structure (SMILES): CC(=N)N1CC[C@H](Oc2ccc(C(Oc3ccc4c(c3)CN(C(=N)N)CC4)C(=O)O)cc2)C1 (stereo partly drawn)
ED200 [1]: 30 µM
ED200 (Prothrombin [2]): > 500 µM
Ki (Prothrombin [3]): > 100 µM
Ki (Coagulation factor X): 0.08 µM
Ki (Trypsin): 10 µM

Structure (SMILES): N=C(N)N1CCc2ccc(OC(C(=O)O)c3ccc(O[C@H]4CCNC4)cc3)cc2C1 (stereo partly drawn)
ED200 [1]: 50 µM
ED200 (Prothrombin [2]): > 500 µM
Ki (Prothrombin [3]): > 100 µM
Ki (Plasminogen): 10 µM
Ki (Coagulation factor X): 1 µM
Ki (Trypsin): 10 µM

Structure (SMILES): N=C(N)N1CCC(Oc2ccc(C(Oc3ccc4c(c3)CN(C(=N)N)CC4)C(=O)O)cc2)CC1 (stereo not drawn)
ED200 [1]: 9 µM
ED200 (Prothrombin [2]): > 500 µM
Ki (Prothrombin [3]): > 100 µM
Ki (Plasminogen): 44 µM
Ki (Coagulation factor X): 0.044 µM
Ki (Trypsin): 0.2 µM

Structure (SMILES): CCOC(=O)C(Oc1ccc2c(c1)CN(C(=N)N)CC2)c1ccc(O[C@H]2CCN(C3=CC(=O)CC(C)(C)C3)C2)cc1 (stereo partly drawn)
ED200 [1]: 24 µM
ED200 (Prothrombin [2]): 90 µM
Ki (Prothrombin [3]): > 100 µM
Ki (Plasminogen): 50 µM
Ki (Coagulation factor X): 0.2 µM
Ki (Trypsin): 10 µM

Structure (SMILES): COc1ccc(C(=N)N2CCC(Oc3ccc(C(Oc4ccc5c(c4)CN(C(=N)N)CC5)C(=O)O)cc3)CC2)cc1 (stereo not drawn)
ED200 [1]: 7 µM
ED200 (Prothrombin [2]): > 500 µM
Ki (Prothrombin [3]): > 100 µM
Ki (Coagulation factor X): 0.026 µM
Ki (Trypsin): 0.2 µM

Structure (SMILES): C=CCN1CC[C@H](Oc2ccc(C(Oc3ccc4c(c3)CN(C(=N)N)CC4)C(=O)OCC)cc2)C1 (stereo partly drawn)
ED200 [1]: 27 µM
ED200 (Prothrombin [2]): 240 µM
Ki (Prothrombin [3]): > 100 µM
Ki (Plasminogen): 50 µM
Ki (Coagulation factor X): 1 µM
Ki (Trypsin): 10 µM

Structure (SMILES): N=C(N)N1CCc2ccc(OC(C(=O)O)c3ccc(OC4CCOCC4)cc3)cc2C1 (stereo not drawn)
ED200 [1]: > 500 µM
ED200 (Prothrombin [2]): > 500 µM
Ki (Prothrombin [3]): > 100 µM
Ki (Plasminogen): 25 µM
Ki (Coagulation factor X): 3 µM
Ki (Trypsin): 12 µM

Structure (SMILES): CCOC(=O)C(Oc1ccc2c(c1)CN(C(=N)N)CC2)c1ccc(O[C@H]2CCNC2)cc1 (stereo partly drawn)
ED200 [1]: 26 µM
ED200 (Prothrombin [2]): 140 µM
Ki (Prothrombin [3]): > 100 µM
Ki (Plasminogen): 40 µM
Ki (Coagulation factor X): 0.4 µM
Ki (Trypsin): 6 µM

Structure (SMILES): C=CCOC(=O)N1CC[C@H](Oc2ccc(C(Oc3ccc4c(c3)CN(C(=N)N)CC4)C(=O)OCC)cc2)C1 (stereo partly drawn)
ED200 [1]: 200 µM
ED200 (Prothrombin [2]): 500 µM
Ki (Prothrombin [3]): > 100 µM
Ki (Plasminogen): 10 µM
Ki (Coagulation factor X): 0.2 µM
Ki (Trypsin): 9 µM

Structure (SMILES): CC(=N)N1CC[C@H](Oc2ccc([C@H](Cc3ccc4ccc(C(=N)N)cc4c3)C(=O)O)cc2)C1.Cl [DX-9065A HYDROCHLORIDE HYDRATE]
Ki (Plasminogen): 11 µM
Ki (Trypsin): 2 µM

Structure (SMILES): CCOC(=O)C(Oc1ccc2c(c1)CN(C(=N)N)CC2)c1ccc(OC2CCN(C(C)=O)CC2)cc1 (stereo not drawn)
ED200 [1]: 100 µM
ED200 (Prothrombin [2]): 200 µM
Ki (Prothrombin [3]): > 100 µM
Ki (Plasminogen): 10 µM
Ki (Coagulation factor X): 3 µM
Ki (Trypsin): 10 µM

Structure (SMILES): CC1(C)CC(=O)C=C(N2CC[C@H](Oc3ccc(C(Oc4ccc5c(c4)CN(C(=N)N)CC5)C(=O)O)cc3)C2)C1 (stereo partly drawn)
ED200 [1]: 200 µM
ED200 (Prothrombin [2]): > 500 µM
Ki (Prothrombin [3]): > 100 µM
Ki (Plasminogen): 50 µM
Ki (Coagulation factor X): 0.2 µM
Ki (Trypsin): 10 µM

Structure (SMILES): CC(=O)N1CCC(Oc2ccc(C(Oc3ccc4c(c3)CN(C(=N)N)CC4)C(=O)O)cc2)CC1 (stereo not drawn)
ED200 [1]: 150 µM
ED200 (Prothrombin [2]): > 500 µM
Ki (Prothrombin [3]): > 100 µM
Ki (Coagulation factor X): 0.4 µM
Ki (Trypsin): 5 µM

Second part, led by results:

ED200 (Prothrombin [2]): > 500 µM
Ki (Prothrombin [3]): > 100 µM
Ki (Plasminogen): 25 µM
Ki (Coagulation factor X): 2 µM
Ki (Trypsin): 6 µM
Structure (SMILES): N=C(N)N1CCc2ccc(OC(C(=O)O)c3ccc(OC4CCNCC4)cc3)cc2C1 (stereo not drawn)
ED200 [1]: 190 µM

ED200 (Prothrombin [2]): 300 µM
Ki (Prothrombin [3]): 13 µM
Ki (Plasminogen): 45 µM
Ki (Coagulation factor X): 0.2 µM
Ki (Trypsin): 2 µM
Structure (SMILES): CCOC(=O)C(Oc1ccc2c(c1)CN(C(=N)N)CC2)c1ccc(O[C@H]2CCN(C(=N)N)C2)cc1 (stereo partly drawn)
ED200 [1]: 10 µM

ED200 (Prothrombin [2]): 70 µM
Ki (Prothrombin [3]): 20 µM
Ki (Coagulation factor X): 0.03 µM
Ki (Trypsin): 0.08 µM
Structure (SMILES): CCOC(=O)C(Oc1ccc2c(c1)CN(C(=N)N)CC2)c1ccc(OC2CCN(C(=N)CC)CC2)cc1 (stereo not drawn)
ED200 [1]: 10 µM

ED200 (Prothrombin [2]): 32 µM
Ki (Prothrombin [3]): 5 µM
Ki (Coagulation factor X): 0.021 µM
Ki (Trypsin): 0.2 µM
Structure (SMILES): CCOC(=O)C(Oc1ccc2c(c1)CN(C(=N)N)CC2)c1ccc(OC2CCN(C(=N)c3ccc(OC)cc3)CC2)cc1 (stereo not drawn)
ED200 [1]: 6 µM

ED200 (Prothrombin [2]): 71 µM
Ki (Prothrombin [3]): 16 µM
Ki (Plasminogen): 25 µM
Ki (Coagulation factor X): 2 µM
Ki (Trypsin): 3 µM
Structure (SMILES): CCOC(=O)C(Oc1ccc2c(c1)CN(C(=N)N)CC2)c1ccc(OC2CCNCC2)cc1 (stereo not drawn)
ED200 [1]: 26 µM

ED200 (Prothrombin [2]): 500 µM
Ki (Prothrombin [3]): 8 µM
Ki (Plasminogen): 26 µM
Ki (Coagulation factor X): 2 µM
Ki (Trypsin): 3 µM
Structure (SMILES): CCOC(=O)C(Oc1ccc2c(c1)CN(C(=N)N)CC2)c1ccc(OC2CCOCC2)cc1 (stereo not drawn)
ED200 [1]: 250 µM

ED200 (Prothrombin [2]): > 500 µM
Ki (Prothrombin [3]): 4 µM
Ki (Plasminogen): 14 µM
Ki (Coagulation factor X): 3 µM
Structure (SMILES): C=CCOC(=O)N1CCC(Oc2ccc(C(Oc3ccc4c(c3)CN(C(=N)N)CC4)C(=O)OCC)cc2)CC1 (stereo not drawn)
ED200 [1]: 260 µM

ED200 (Prothrombin [2]): 53 µM
Ki (Prothrombin [3]): 15 µM
Ki (Plasminogen): 25 µM
Ki (Coagulation factor X): 0.03 µM
Ki (Trypsin): 0.4 µM
Structure (SMILES): CCOC(=O)C(Oc1ccc2c(c1)CN(C(=N)N)CC2)c1ccc(OC2CCN(C(C)=N)CC2)cc1 (stereo not drawn)
ED200 [1]: 3 µM

ED200 (Prothrombin [2]): 54 µM
Ki (Prothrombin [3]): 8 µM
Ki (Plasminogen): 25 µM
Ki (Coagulation factor X): 0.028 µM
Ki (Trypsin): 0.2 µM
Structure (SMILES): CCOC(=O)C(Oc1ccc2c(c1)CN(C(=N)N)CC2)c1ccc(OC2CCN(C(=N)N)CC2)cc1 (stereo not drawn)
ED200 [1]: 3 µM
